Data set [1] has as its system Madin-Darby bovine kidney (MDBK) cells. In words: In vitro MTT cytotoxicity assay on MDBK cells. The format is cell-based. The following applies: MDBK cells; for Maximum non-toxic concentration: highest concentration with no significant effect on cell viability. Summed up: (§1)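 MDBK cells (NBL-1) were kept in MEM with 10% FBS and penicillin/streptomycin at 37 °C, 5% CO2, and passaged with Accutase at ~70% confluence. Cells were seeded at 2×10^4/well and grown 24 h. Test compound was added at final 0.1, 1, 10, 50 or 100 μM, with a DMSO solvent control, for 24 h. MTT was added for 2 h, formazan dissolved in 99% isopropanol, and A562 read. Viability = compound/DMSO ×100. Maximum non-toxic concentration = highest concentration with no significant viability effect. Three repeats.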
On the technique in general: Tetrazolium assays rely on reduction of a dye to a coloured formazan, in cell work by metabolically active cells.

The nature of data set [2]: In vitro MTT cytotoxicity assay on MDBK cells. The following applies: bovine, MDBK cells (NBL-1 strain). The format is cell-based, bovine. A digest of the protocol: as §1
In another data set the test system is E. tenella sporozoites. The data set can be described thus: In vitro viability assay for E. tenella sporozoites. The format is cell-based, Eimeria tenella. The following applies: criteria of Isah et al., 2016: high, moderate, low/no potency. Summed up:
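E. tenella OPU strain oocysts were sporulated in ~0.1% potassium dichromate at 28 °C and hypochlorite-treated. Sporocysts were excysted for 1–2 h at 41 °C in HBSS with 1% taurodeoxycholic acid and 0.25% trypsin. Sporozoites at 5×10^6/ml in phenol-red-free RPMI 1640 with antibiotics got test compound (screen 100 μM; IC50 range 1–100 μM) for 24 h at 37 °C, 5% CO2. Cell Count Reagent SF was then added for 3 h. Viability was expressed relative to DMSO = 100%.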

As to `CC1(C)CC[C@]2(C(=O)O)CC[C@]3(C)C(=CC[C@@H]4[C@@]5(C)CC[C@H](O)C(C)(C)[C@@H]5CC[C@]43C)[C@@H]2C1` [Component C-5, Oleanolic acid], the “Concentration that significantly reduced the viability of MDBK cells” value in data set [1] (24 h, MTT) was found to be 100 µM. Moreover, the “Maximum non-toxic concentration” value in data set [1] stood at 50 µM. Moreover, in data set [2], the viability at 24 h, 0.1 µM worked out at 99.9%; the viability at 24 h, 1 µM worked out at 99.2%; the viability at 24 h, 10 µM turned out to be 102%; the viability at 24 h, 50 µM amounted to 105%. Moreover, the viability at 24 h, 100 µM in data set [2] amounted to 16.2%. For the same compound, in the data set with E. tenella sporozoites, the “Potency of anti-parasitical effect against Eimeria parasites (category by IC50)” value is “high potency”.
Take `C[C@H]1[C@H](C)CC[C@]2(C(=O)O)CC[C@]3(C)C(=CC[C@@H]4[C@@]5(C)CC[C@H](O)C(C)(C)[C@@H]5CC[C@]43C)[C@H]12` [Component D-3, Ursolic acid]: in data set [1], the “Maximum non-toxic concentration” value came out at 10 µM. In data set [2], the viability at 24 h, 0.1 µM turned out to be 92.9%; the viability at 24 h, 1 µM was 86.4%; the viability at 24 h, 10 µM came out at 105%; the viability at 24 h, 50 µM was -13.1%. Besides, in data set [2], the viability at 24 h, 100 µM was -14.2%. For the same compound, the “Potency of anti-parasitical effect against Eimeria parasites (category by IC50)” value in the data set with E. tenella sporozoites is recorded as “low/no potency”.

Broadly, the viability is a read-out of living cells in per cent, often relative to untreated cells.

Source of the values: article PMC11362645 (International Journal for Parasitology: Parasites and …, 2024).
